High-throughput results from PubChem.
The full list was thinned out, with hits kept by preference.
BB579 growth dn = yeast BB579 growth reduction in restrictive medium. S. cerevisiae BB579 growth, OD615, 48 h. actives 0.51% (n = 140,000). inhibition, % at 10 µM. AID 804;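 active = inhibition above a set limit, 3 SD over the mean compound inhibition, cut at about 44% in these data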
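Detection: OD615 turbidity measurement; Material: Saccharomyces cerevisiae DeaD strain BB579, replicative lifespan model yeast; Timing: 48 h exposure, 30 °C; Doses: single 10 µM dose; Medium: CSMM-D restrictive synthetic medium containing dextrose (glucose); Controls: amphotericin B at 10 µg/mL as positive control.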
Yeast life ext = yeast lifespan extension; S. cerevisiae growth with nicotinamide, OD615; deaD strain in restrictive glucose medium; inhibition of the nicotinamide effect, % at 10 µM; actives 0.68% (n = 130,000); AID 775;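 active = inhibition above a set limit, placed 3 SD over the median of all compounds, cut at about 26% in these data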;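 note: 0% = nicotinamide-treated wells and 100% = cells grown without nicotinamide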
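assay system = DeaD-strain S. cerevisiae | measured by = absorbance at 615 nm | probe or stimulus = nicotinamide 1.5 mM | buffer or medium = CSMM-D glucose medium, restrictive | times = 48 h at 30 °C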
PostGolgi yeast = growth inhibition of a yeast mutant, post-Golgi transport screen; inhibition, % at 10 µM; post-Golgi transport phenotypic cell assay; AID 739; actives 0.9% (n = 98,000);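 note: yeast cells grown in 1536-well plates; yeast grown about 18 h at 30C before absorbance read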
PostGolgi ctrl = growth of the yeast control strain, post-Golgi counter-screen; efflux-deficient yeast background strain, growth absorbance A615, 16 h; inhibition, % at 10 µM; actives 5% (n = 98,000); AID 738
Starred values were filed as active, the others as inactive; . = no result shown. Cut-off read from the data, not from the text of the source, unless noted: active = inhibition above about 30%; inactive = the rest.

SMILES	BB579 growth dn	Yeast life ext	PostGolgi yeast	PostGolgi ctrl
Cc1ccc(S(=O)(=O)/N=C(/NC(=S)Nc2ccccc2)c2ccccc2)cc1	-2.4	-23.7	3.9	-0.6
CCCn1c(=O)[nH]c(=O)c2c1nc(-c1ccccc1)n2CCN1CCOCC1	1.6	57.1*	-17.1	-1.0
COCCn1c(SCC(=O)Nc2cccc(C)c2)nnc1C(C)C	-35.6	4.5	0.5	-1.3
O=C(Nc1cccc2ccccc12)c1ccc(Cn2cc(Cl)cn2)cc1	-25.2	-6.5	-18.9	38.5*
Cc1ccc(S(=O)(=O)NCCCCCC(=O)Nc2cccc(C)c2)cc1	-37.5	-0.4	.	.
Cc1ccc(CNc2cc(-c3nn4c(C)nnc4s3)ccc2C)s1	-9.9	-6.1	7.8	31.9*
COc1ccccc1-c1nnc2sc(COc3ccc(Cl)cc3)nn12	-31.3	-17.7	10.8	34.8*
Cn1c(SCC(=O)N2CCOCC2)nc2sc3c(c2c1=O)CCCC3	0.6	-30.3	-5.4	5.5
CCOC(=O)c1c(Cc2cccc(Cl)c2)c[nH]c1C	13.4	-7.7	.	.
Cc1ccc(C)c(OCC(=O)Nc2nc3ccc([N+](=O)[O-])cc3s2)c1C	-61.5	-11.5	5.7	34.2*
COCCNC(=S)N/N=C/c1ccc(OCc2ccc(C(=O)OC)cc2)c(OC)c1	-71.3	10.0	.	.
Cc1ccccc1NC(=O)/C(=C/c1ccccc1)c1ccccc1	-15.2	-14.7	-2.9	31.4*
C=CCn1c(COc2cccc3ccc(C)nc23)nnc1SCC(=O)OC	-2.0	-5.7	30.5*	3.9
O=c1c(C(c2nnnn2C2CCCCC2)N2CCCCC2)coc2ccc(Cl)cc12 (centres undefined)	-20.6	30.1	76.8*	87.4*
CC(C)C(OC(=O)CN1C(=O)COc2ccccc21)C(=O)NC1CCCC1 (centres undefined)	-7.8	33.8*	-1.4	3.6
c1csc(-c2nc3nc4ccccc4nc3n2Cc2ccc3c(c2)OCO3)c1	-6.7	-7.7	-6.2	43.5*
N#Cc1c(NC(=O)C2CC(c3ccccc3Cl)=NO2)sc2c1CCC2 (centres undefined)	-66.9	-2.6	-1.5	14.5
C=CCn1c(Cc2csc(N)n2)nnc1SCC(=O)OCC	-32.7	-4.2	22.8	7.1
Cc1ccc(Cn2cccc(NC(=O)c3ccco3)c2=O)cc1	-31.4	-11.8	21.0	7.1
O=C(CSc1ncn[nH]1)NCCC(c1ccccc1)c1ccccc1	6.8	-22.8	-0.8	-3.2
O=C(Nc1cccn(Cc2c(Cl)cccc2Cl)c1=O)c1c(Cl)cccc1Cl	-41.6	-0.9	5.6	92.9*
COc1ccc(C(=O)Nc2ccc(Cl)cc2C(=O)N2CCCC(C)C2)cc1 (centres undefined)	-25.9	-8.6	65.2*	15.9
CN1C(=O)/C(=C2\SC(N3CCCCCC3)=NC2=O)c2ccccc21	-29.7	-11.8	5.8	42.2*
O=C1CCSc2ccc(Cl)cc2N1Cc1cccc(Cl)c1	-23.3	6.2	-13.0	41.0*
CCOc1cc(C)c(S(=O)(=O)Nc2ccc(F)cc2)cc1C	-20.3	-17.7	-4.2	51.8*
SMILES	BB579 growth dn	Yeast life ext	PostGolgi yeast	PostGolgi ctrl
C/C=C/c1ccc(OCCCn2cncn2)c(OC)c1	-13.4	-27.1	0.3	2.8
COc1ccc(CCNc2oc(-c3ccccc3OC)nc2C#N)cc1	-33.6	-13.2	-5.2	17.6
O=S(=O)(c1ccc(-c2csc(Nc3ccc(F)cc3)n2)cc1)N1CCCC1	-36.5	1.1	.	.
COc1cc(CNC2CCCC2)cc(Cl)c1OCc1ccccc1Cl	-38.0	-29.2	8.1	32.8*
COc1ccc(NC(=O)c2cc3cc(OC)ccc3oc2=N)cc1	-8.1	-22.9	73.1*	77.5*
Cc1ccc(-c2nc3cccnc3s2)cc1NS(=O)(=O)c1ccc2c(c1)OCCO2	-9.5	-9.9	85.5*	97.7*
CC1(C)C([N+](=O)[O-])C(c2ccc(Cl)cc2)NC(c2ccc(Cl)cc2)C1[N+](=O)[O-] (centres undefined)	-16.7	-1.9	.	.
CN(C)c1cccc2c(C=C(C#N)C#N)ccc(N(C)C)c12	-27.7	5.6	.	.
CC(C)NS(=O)(=O)c1ccc(NC(=O)NC2CCCCC2)cc1	-39.5	4.6	.	.
O=C(COC(=O)C12CC3CC(CC(C3)C1)C2)Nc1ncc(Cl)cc1Cl	-44.9	4.1	-2.4	21.5
COc1cc(/C=C2\C(=O)ON=C2c2ccccc2)cc(OC)c1OC	48.1*	16.7	-9.0	6.3
CSc1nc(C)cc(-n2ccc(=O)[nH]c2=O)n1	-14.5	-3.9	11.4	11.4
COC(=O)c1[nH]c2ccc(F)cc2c1NC(=O)CCN1CCN(C(=O)c2ccco2)CC1	-42.5	-0.3	0.0	31.8*
Cc1nn(-c2ccccc2)c(C)c1/C=N/NC(=O)c1cc(-c2ccc(Br)s2)[nH]n1	-58.6	-11.2	6.1	64.4*
CC1CCCCN1C(=O)CSc1nc(N)cc(=O)[nH]1 (centres undefined)	-12.2	-3.1	3.1	30.0*
CN(C)CCNC(=S)Nc1ccc(Br)cc1	1.9	-1.4	.	.
O=c1c2cn[nH]c2[nH]c(=S)n1-c1cccc(Cl)c1	-9.6	3.8	.	.
CC1CCN(c2nc3c(c(=O)n(C)c(=O)n3C)n2CCSc2nc3ccccc3s2)CC1	-71.8	-10.3	15.7	36.4*
O=C(c1cnccn1)N(c1ccccc1)C1(C(=O)NC2CCCCC2)CCCCC1	-17.3	-0.4	-0.2	33.2*
Cc1cccc(-n2ncc3c(N4CC(C)CC(C)C4)ncnc32)c1 (centres undefined)	-45.0	-5.4	2.6	33.0*
Cc1ccc(C(=O)COc2ccccc2C(=O)Nc2ccccc2)cc1	-44.5	-8.4	-0.5	10.4
O=c1nc2c(O)cccn2c2c1c(=O)[nH]c1ccccc12	-28.6	7.1	.	.
CCc1cc2c(SCC(=O)c3ccc(Cl)s3)ncnc2s1	-61.4	-9.6	-4.1	35.9*
N#Cc1c(C(F)(F)F)cc(-c2ccco2)nc1SCc1ccncc1	-62.1	-20.5	-0.2	48.7*
CCCn1c(NC(=O)c2ccccc2)nc2ccccc21	-21.6	-7.6	-0.7	39.5*
SMILES	BB579 growth dn	Yeast life ext	PostGolgi yeast	PostGolgi ctrl
COc1ccc(/C(O)=C/C(=O)C(=O)Nc2c(C)n(C)n(-c3ccccc3)c2=O)cc1	-34.3	72.6*	-2.3	9.6
O=C1/C(=C/c2ccc([N+](=O)[O-])cc2)C=C(c2ccccc2)N1c1ccc(O)cc1	-9.8	-5.7	92.3*	73.6*
CCc1oc2ccccc2c1C(=O)CCN1CCCCC1	-41.9	42.5	5.2	35.7*
CCOC(=O)/C(=N\Nc1ccccc1Cl)N1CCN(Cc2ccccc2)CC1	59.3*	-7.9	.	.
CC1=CCC(COC(=O)Nc2ccccc2)CC1 (centres undefined)	-19.4	-28.1	1.0	31.2*
Cc1ccc(C(=O)c2no[n+]([O-])c2C(=O)c2ccc(C)cc2)cc1	19.0	27.2*	.	.
Cc1ccc(-c2noc(CSc3nnc(Cc4ccccc4)n3-c3ccc(Cl)cc3)n2)cc1	-16.5	6.8	-5.6	36.8*
Fc1ccc(-n2cc(-c3ccccc3)c3c(NN4CCOCC4)ncnc32)cc1	-0.3	-6.1	.	.
CC(=O)Nc1nc(C(F)(F)F)cs1	-19.1	0.3	.	.
O=C(Cn1nc(C(F)(F)F)cc1C1CC1)NCc1ccccc1F	-33.5	0.6	.	.
COc1ccc(OCCSc2nc3ccccc3n2CC(=O)O)cc1	-50.5	-8.7	14.2	1.9
COC(=O)Nc1cccn(Cc2c(Cl)cccc2Cl)c1=O	-48.6	2.5	10.1	21.1
CCCN1C2=NCCN2c2ccccc21	-6.7	-8.1	-5.0	-7.3
